This is an account of results in ChEMBL document CHEMBL4049439, “Synthesis and Characterization of Tetrahydropyran-Based Bacterial Topoisomerase Inhibitors with Antibacterial Activity against Gram-Negative Bacteria” (J Med Chem, 2017).

Values after ≈ are worked out from the molar mass of the structure shown. Active and inactive are the calls of the source. The rule behind the calls is not given here. Some results are limits rather than exact numbers.

By CL/F is commonly meant clearance divided by bioavailability, as obtained after extravascular dosing. In general, MIC refers to the lowest concentration that inhibits growth of the organism. A high value points to a less susceptible organism. The term fraction unbound denotes free concentration divided by total concentration. Higher therefore signals weak binding. One may read the logD as lipophilicity at a set pH, counting ionised and neutral species. Higher therefore signals higher lipophilicity. By clearance is commonly meant the rate of elimination divided by the concentration. Low readings indicate inefficient removal, high ones efficient removal. As usually defined, the solubility is the dissolved amount per volume that the medium holds.

Data set [1] in a line: Apparent clearance in NMRI mouse at 120 mg/kg, sc by LC-MS/MS analysis. It is filed as ADME, organism-based. To be noted: in vivo. An outline of the steps: (§1)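 Mice dosed iv at 10 mg/kg or sc at 120 mg/kg. AUC normalized to dose (μg·h/(mL·dose)). Unbound AUC derived using fraction unbound. Clearance, Vdss and terminal half-life also derived.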
For data set [2], the system named is Escherichia coli. The experiment in a line: Antibacterial activity against Escherichia coli ATCC 25922 by CLSI broth microdilution method. In kind it is functional. On the technique in general: Broth dilution looks for growth in wells or tubes with falling amounts of substance.
A short description of data set [3]: Cardiotoxicity against human induced pluripotent stem cell-derived cardiomyocytes assessed as total drug concentration causing effect on spontaneous rhythm after 5 to 60 mins by Fluo-4 dye based fluorescence assay. It is filed as toxicity. Conditions: cardiac muscle cell. An outline of the steps:
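Spontaneous beating rhythm of human iPSC-derived cardiomyocytes monitored. Reported value is the lowest active concentration, free or total. Free/total conversion corrected for 20% serum in the test solution.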

Data set [4] in a line: Fraction unbound in NMRI mouse plasma at 120 mg/kg, sc by rapid equilibrium dialysis. In kind it is ADME, organism-based. An outline of the steps: as §1
On the technique in general: In equilibrium dialysis free small molecules cross a membrane that holds back macromolecules.

Data set [5] in a line: Lipophilicity, log D of the compound at pH 7.4. In kind it is physicochemical. To be noted: buffer.
Data set [6] can be described thus: Clearance in dog at 1 mg/kg, iv by LC-MS/MS analysis. It is filed as ADME, organism-based, Canis lupus familiaris. Conditions: in vivo. In a few lines: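 Dogs given 1 mg/kg iv. Clearance (mL/min/kg) and half-life (h) derived from plasma profiles.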
Data set [7] deals with Mus musculus. Nature of the data set: Dose normalized unbound AUC in NMRI mouse at 120 mg/kg, sc by LC-MS/MS analysis. It is filed as ADME, organism-based. To be noted: in vivo. In a few lines:
as §1

A short description of data set [8]: Terminal half-life in NMRI mouse at 120 mg/kg, sc by LC-MS/MS analysis. In kind it is ADME, organism-based. Conditions: in vivo, read-out: beta t1/2 (converted). An outline of the steps: as §1
Data set [9] relates to Escherichia coli. The experiment in a line: Antibacterial activity against Escherichia coli ATCC 25922 infected in cyclophosphamide-induced neutropenic NMRI mouse model assessed as reduction in colony forming units in thighs at 120 mg/kg, sc treated 2 hrs post infection measured 5.5 hrs post dose. It is filed as functional, organism-based. In a few lines: (§2)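 Neutropenic murine thigh infection with an E. coli strain, compound given subcutaneously. Thigh CFU counted 7.5 h post-infection (5.5 h post-treatment). Net change expressed relative to CFU at treatment start.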

In data set [10] the test system is Cavia porcellus. Nature of the data set: Cardiotoxicity in Dunkin-Hartley guinea pig assessed as free plasma concentration causing effect on mean arterial pressure administered as iv at 3 mg/kg for first 20 mins of infusion followed by 10 mg/kg for second 20 mins of infusion followed by 30 mg/kg for third 20 mins of infusion by LC-MS/MS analysis. In kind it is toxicity, organism-based. Conditions: in vivo. In a few lines:
(§3)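 Anesthetized guinea pigs received 3, 10 and 30 mg/kg iv over three consecutive 20 min periods. MAP, HR and ECG intervals (PR, QRS, RR, QT) recorded continuously. Blood drawn at the end of each period for drug levels. Value is the lowest plasma concentration differing from vehicle-treated animals. Free level uses unbound fraction from rapid equilibrium dialysis of guinea pig plasma.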

Data set [11] in a line: Fraction unbound in Wistar rat plasma at 10 mg/kg, iv by rapid equilibrium dialysis. It is filed as ADME, organism-based. An outline of the steps:
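Rats dosed iv at 10 mg/kg or 1 mg/kg. Dose-normalized AUC (μg·h/(mL·dose)) and its unbound counterpart derived via fraction unbound. Clearance, unbound clearance, Vdss and half-life also derived.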

In data set [12] the test system is Cavia porcellus. Nature of the data set: Cardiotoxicity in Dunkin-Hartley guinea pig assessed as free plasma concentration causing effect on PR interval administered as iv at 3 mg/kg for first 20 mins of infusion followed by 10 mg/kg for second 20 mins of infusion followed by 30 mg/kg for third 20 mins of infusion by LC-MS/MS analysis. It is filed as toxicity, organism-based. Conditions: in vivo. In a few lines:
as §3

The subject of data set [13] is Mus musculus. The experiment in a line: Dose normalized AUC in NMRI mouse at 120 mg/kg, sc by LC-MS/MS analysis. It is filed as ADME, organism-based. To be noted: in vivo. An outline of the steps: as §1
Data set [14] has as its system Escherichia coli. The experiment in a line: Antibacterial activity against Escherichia coli ATCC 25922 infected in cyclophosphamide-induced neutropenic NMRI mouse model assessed as log reduction in colony forming units in thighs at 360 mg/kg, sc treated 2 hrs post infection measured 5.5 hrs post dose. It is filed as functional. An outline of the steps:
as §2

For data set [15], the system named is Acinetobacter baumannii. Nature of the data set: Antibacterial activity against fluoroquinolone-resistant Acinetobacter baumannii T6474 by CLSI broth microdilution method. It is filed as functional.
Data set [16] concerns Staphylococcus aureus. Nature of the data set: Antibacterial activity against methicillin-sensitive Staphylococcus aureus A-1178 infected in cyclophosphamide-induced neutropenic NMRI mouse model assessed as log reduction in colony forming units in thighs at 40 mg/kg, sc treated 2 hrs post infection measured 22 hrs post dose. In kind it is functional. In a few lines:
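Neutropenic mouse thigh model infected with a methicillin-sensitive S. aureus strain, subcutaneous dosing. Thigh CFU measured 24 h post-infection (22 h post-treatment). Net log reduction given against CFU at treatment start.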

Data set [17] deals with Mus musculus. Nature of the data set: Dose normalized unbound AUC in NMRI mouse at 10 mg/kg, iv by LC-MS/MS analysis. In kind it is ADME, organism-based. Conditions: in vivo. In a few lines:
as §1

A short description of data set [18]: Ratio of AUC in NMRI mouse to MIC for methicillin-sensitive Staphylococcus aureus A-1178 infected in cyclophosphamide-induced neutropenic NMRI mouse model at 40 mg/kg/day.
Data set [19] has as its system Escherichia coli. Nature of the data set: Antibacterial activity against Escherichia coli MG1655 harboring tolC deletion mutant by CLSI broth microdilution method. In kind it is functional. Conditions: K-12 substr. MG1655. In a few lines: (§4)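 MIC (μg/mL) measured against engineered derivatives of E. coli MG1655. ΔrfaC has truncated LPS (raised permeability). ΔtolC lacks the outer-membrane TolC efflux component. ΔacrAB lacks the AcrAB efflux system of the cytoplasmic membrane.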

Data set [20] in a line: Volume of distribution at steady state in NMRI mouse at 10 mg/kg, iv by LC-MS/MS analysis. It is filed as ADME, organism-based. To be noted: in vivo, read-out: Vdss. In a few lines:
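Mice received a single dose of 10 mg/kg intravenously, or 120 mg/kg subcutaneously for one compound. Clearance, Vdss, half-life, unbound fraction and dose-normalized AUC were derived from plasma exposure.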

Data set [21] has as its system Escherichia coli. Nature of the data set: Ratio of MIC for wild-type Escherichia coli MG1655 to MIC for Escherichia coli MG1655 harboring tolC deletion mutant. It is filed as functional, K-12 substr. MG1655. In a few lines: (§5)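 Fold change in MIC for each MG1655 derivative (ΔacrAB, ΔrfaC, ΔtolC) relative to the MIC measured on wild-type E. coli MG1655, with both MICs in μg/mL.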

Data set [22] deals with Escherichia coli. The experiment in a line: Antibacterial activity against wild-type Escherichia coli MG1655 by CLSI broth microdilution method. To be noted: K-12 substr. MG1655. It is filed as functional. An outline of the steps:
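MIC (μg/mL) determined on wild-type E. coli MG1655, the parent of isogenic strains with truncated LPS or deleted TolC or AcrAB efflux.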

Data set [23] relates to Escherichia coli. Nature of the data set: Antibacterial activity against Escherichia coli MG1655 harboring rfac deletion mutant by CLSI broth microdilution method. Conditions: K-12 substr. MG1655. In kind it is functional. In a few lines:
as §4

The test system of data set [24] is Escherichia coli. Nature of the data set: Ratio of MIC for wild-type Escherichia coli MG1655 to MIC for Escherichia coli MG1655 harboring rfac deletion mutant. It is filed as functional, K-12 substr. MG1655. An outline of the steps: as §5
A short description of data set [25]: Solubility of the compound at pH 1 to 9. It is filed as physicochemical. To be noted: buffer.
Data set [26] in a line: Fraction unbound in NMRI mouse at 10 mg/kg, iv by rapid equilibrium dialysis. It is filed as ADME, organism-based. To be noted: plasma. In a few lines:
as §1

Data set [27] deals with Escherichia coli. Nature of the data set: Ratio of MIC for wild-type Escherichia coli MG1655 to MIC for Escherichia coli MG1655 harboring AcrAB deletion mutant. It is filed as functional, K-12 substr. MG1655. An outline of the steps: as §5
Data set [28] has as its system Escherichia coli. The experiment in a line: Antibacterial activity against Escherichia coli MG1655 harboring AcrAB deletion mutant by CLSI broth microdilution method. Conditions: K-12 substr. MG1655. It is filed as functional. In a few lines:
as §4

Data set [29] in a line: Terminal half-life in NMRI mouse at 10 mg/kg, iv by LC-MS/MS analysis. It is filed as ADME, organism-based. To be noted: in vivo, read-out: beta t1/2 (converted). An outline of the steps:
as §1

Take `COc1ccc2ccc(=O)n(C[C@H](N)[C@@H]3CC[C@@H](NCc4ccc5c(n4)NC(=O)CO5)CO3)c2n1`: the CL/F in [1] was determined as 86 mL/min/kg. Besides, the MIC in [2] worked out at 0.25 µg/mL (≈ 0.52 µM); in data set [15], 1 µg/mL (≈ 2.08 µM). In addition, the Drug uptake in data set [3] was 0.31 to 0.93 µM. In addition, the results for the fraction unbound in data set [4] and in data set [11] were 0.369 and 0.236, respectively. Besides, in [5], the logD came out at 0.3. This molecule returned a clearance in [6] of 45 mL/min/kg. The fAUC/dose in [7] worked out at 68.6 µg·h/mL. In addition, the half-life in data set [8] is 5.2 h. Also, the result in data set [9] was inactive. For the same molecule, the “Cp(f)” value in [10] is 28000 nM; in data set [12], 2700 nM. In data set [13], this molecule showed an AUC/dose of 186 µg·h/mL. The Activity in [14] is 2 log10CFU.
For `COc1ccc2ncc(F)c(C[C@H](N)[C@@H]3CC[C@@H](NCc4ccc5c(n4)NC(=O)CO5)CO3)c2n1`, the Activity in data set [16] is given as over 2.5 log10CFU. The fAUC/dose in data set [17] is 35.4 µg·h/mL. The RatioAUC/MIC in [18] amounted to 23.5. Also, the Drug uptake in data set [3] stood at 0.5 µM. Also, the MIC came to 0.008 µg/mL (≈ 0.0166 µM) in [19]; 0.063 µg/mL (≈ 0.131 µM) in data set [22]; 0.031 µg/mL (≈ 0.0642 µM) in [23]; 0.008 µg/mL (≈ 0.0166 µM) in data set [28]; 0.125 µg/mL (≈ 0.259 µM) in [15]. The Vd in data set [20] was 12.3 L/kg. For the same molecule, the Ratio is given as 8 in [21], 2 in [24] and 8 in data set [27]. In data set [5], this molecule yielded a logD of 0.9. Further, in data set [25], the solubility is over 100 µg/mL. Further, the fraction unbound in data set [26] and in [11] was 0.15 in each case. In addition, the “Cp(f)” value in [10] and in [12] was 1800 nM throughout. The half-life in [29] is 5.6 h.
